Results as given in ChEMBL document CHEMBL4052730, “Synthesis and evaluation of (E)-2-(5-phenylpent-2-en-4-ynamido)cyclohex-1-ene-1-carboxylate derivatives as HCA2 receptor agonists” (Bioorg Med Chem, 2017).

Legend:
[1] = target: T1, Hydroxycarboxylic acid receptor 2 (Homo sapiens, UniProt Q8TDS4); assay: Agonist activity at recombinant human HCA2 receptor expressed in Flp-IN HEK cells assessed as reduction in forskolin-stimulated cAMP accumulation measured after 30 mins; format: functional, cell-based
Summary of the method: (§1)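 Flp-In-293 cells stably expressing recombinant human HCA2, 12,000 cells/well, treated with compounds plus 3 µM forskolin for 30 min in PBS containing 0.5 mM IBMX, without BSA. Read-out is reduction of forskolin-stimulated cAMP, reported as EC50 and as maximal inhibition (%). Mean ± SD of at least three experiments, each in duplicate.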

[2] = target: T1, Hydroxycarboxylic acid receptor 2; assay: Displacement of [5,6-3H]-nicotinic acid from recombinant human HCA2 receptor expressed in Flp-IN HEK cell membranes after 2 hrs by microbeta counting method
Summary of the method: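 Membranes from human HCA2-expressing Flp-In-293 cells were prepared by acoustic disruption in TE buffer (pH 7.6) and centrifugation at 21,000g. They were used at 25 µg/well in 50 mM Tris-HCl, 1 mM MgCl2, 0.02% CHAPS, pH 7.6, without BSA. Competition with 20 nM [5,6-3H]-nicotinic acid ran 2 h at room temperature, followed by GF/B filtration and scintillation counting. Duplicates, repeated three times.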

[3] = target: T1, Hydroxycarboxylic acid receptor 2; assay: Agonist activity at recombinant human HCA2 receptor expressed in Flp-IN HEK cells assessed as reduction in forskolin-stimulated cAMP accumulation measured after 30 mins relative to control; format: functional, cell-based; summary of the method: as §1

T1 sequence (Q8TDS4 whole entry): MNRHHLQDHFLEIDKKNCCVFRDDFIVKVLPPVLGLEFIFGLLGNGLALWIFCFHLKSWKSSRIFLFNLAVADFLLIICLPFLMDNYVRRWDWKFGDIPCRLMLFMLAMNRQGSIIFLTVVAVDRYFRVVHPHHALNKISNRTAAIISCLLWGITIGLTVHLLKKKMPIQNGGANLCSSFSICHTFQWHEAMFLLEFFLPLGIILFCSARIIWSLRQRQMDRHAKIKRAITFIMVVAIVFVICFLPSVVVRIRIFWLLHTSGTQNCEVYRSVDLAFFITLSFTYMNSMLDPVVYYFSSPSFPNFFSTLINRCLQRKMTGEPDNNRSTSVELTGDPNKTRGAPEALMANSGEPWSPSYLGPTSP

O=C(CCC#Cc1ccccc1O)NC1=C(C(=O)O)CCCC1
EC50 [1]: 720 nM
IC50 [2]: 229 nM
Emax [3]: 93%

O=C(CCC#Cc1ccc(F)cc1)NC1=C(C(=O)O)CCCC1
EC50 [1]: 630 nM
IC50 [2]: 291 nM
Emax [3]: 99%

O=C(CCc1ccc(-c2ccccc2Cl)cc1)NC1=C(C(=O)O)CCCC1
EC50 [1]: 130 nM
IC50 [2]: 75 nM
Emax [3]: 92%

O=C(CCC#Cc1ccccc1Cl)NC1=C(C(=O)O)CCCC1
EC50 [1]: 190 nM
IC50 [2]: 56 nM
Emax [3]: 95%

O=C(CCC#Cc1ccc(O)cc1Cl)NC1=C(C(=O)O)CCCC1
EC50 [1]: 90 nM
IC50 [2]: 76 nM
Emax [3]: 94%

O=C(CCc1ccc(-c2ccc(O)cc2F)cc1)NC1=C(C(=O)O)CCCC1
EC50 [1]: 260 nM
IC50 [2]: 58 nM
Emax [3]: 99%

O=C(CCC#Cc1ccccc1F)NC1=C(C(=O)O)CCCC1
EC50 [1]: 360 nM
IC50 [2]: 67 nM
Emax [3]: 90%

O=C(CCC#Cc1ccc(O)cc1F)NC1=C(C(=O)O)CCCC1
EC50 [1]: 80 nM
IC50 [2]: 28 nM
Emax [3]: 93%

O=C(/C=C/C#Cc1ccccc1Cl)NC1=C(C(=O)O)CCCC1
EC50 [1]: 270 nM
IC50 [2]: 88 nM
Emax [3]: 88%

O=C(CCc1ccc(-c2cccc(O)c2)cc1)NC1=C(C(=O)O)CCCC1
EC50 [1]: 230 nM
IC50 [2]: 32 nM
Emax [3]: 96%

O=C(CCC#Cc1ccc(O)cc1)NC1=C(C(=O)O)CCCC1
EC50 [1]: 160 nM
IC50 [2]: 13 nM
Emax [3]: 91%

O=C(CCC#Cc1cccc(O)c1)NC1=C(C(=O)O)CCCC1
EC50 [1]: 2980 nM
IC50 [2]: 138 nM
Emax [3]: 89%

O=C(/C=C/C#Cc1ccc(O)cc1)NC1=C(C(=O)O)CCCC1
EC50 [1]: 130 nM
IC50 [2]: 25 nM
Emax [3]: 97%

O=C(/C=C/C#Cc1ccccc1)NC1=C(C(=O)O)CCCC1
EC50 [1]: 1010 nM
IC50 [2]: 327 nM
Emax [3]: 79%

O=C(/C=C/C#Cc1ccccc1O)NC1=C(C(=O)O)CCCC1
EC50 [1]: 250 nM
IC50 [2]: 37 nM
Emax [3]: 78%

O=C(/C=C/C#Cc1ccccc1F)NC1=C(C(=O)O)CCCC1
EC50 [1]: 450 nM
IC50 [2]: 16 nM
Emax [3]: 84%

O=C(/C=C/CCc1ccccc1)NC1=C(C(=O)O)CCCC1
EC50 [1]: 19600 nM
IC50 [2]: 2830 nM
Emax [3]: 70%

O=C(CCc1ccc(-c2ccccc2O)cc1)NC1=C(C(=O)O)CCCC1
EC50 [1]: 410 nM
IC50 [2]: 40 nM
Emax [3]: 90%

O=C(/C=C/C#Cc1cccc(O)c1)NC1=C(C(=O)O)CCCC1
EC50 [1]: 390 nM
IC50 [2]: 383 nM
Emax [3]: 92%

O=C(CCc1ccc(-c2ccccc2F)cc1)NC1=C(C(=O)O)CCCC1
EC50 [1]: 190 nM
IC50 [2]: 282 nM
Emax [3]: 97%

O=C(/C=C/C#Cc1ccc(O)cc1F)NC1=C(C(=O)O)CCCC1
EC50 [1]: 110 nM
IC50 [2]: 331 nM
Emax [3]: 96%

O=C(CCC#Cc1ccc(C(=O)O)cc1)NC1=C(C(=O)O)CCCC1
EC50 [1]: 5610 nM
IC50 [2]: 3620 nM
Emax [3]: 74%

O=C(CCC#Cc1ccc(O)cn1)NC1=C(C(=O)O)CCCC1
EC50 [1]: 3370 nM
IC50 [2]: 665 nM
Emax [3]: 91%

O=C(CCc1ccc(-c2ccc(O)cc2)cc1)NC1=C(C(=O)O)CCCC1
EC50 [1]: 70 nM
IC50 [2]: 21 nM
Emax [3]: 92%
